Compound activity (PubChem)
Most compounds without a hit are left out; they make up all but 3.9% or so of the library.
TMEM16A act = activates or potentiates the mouse TMEM16A chloride channel | Q8BHY3 | 340,000 tested, 0.3% active | B-score at 10 µM | HEK293 TMEM16A/YFP-H148Q/I152L, iodide quench fluorescence; stronger effect = lower value;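 active means fluorescence-ratio B-score plate-corrected deviation score at least 3 library SD below zero, with starting fluorescence score within 5 deviations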;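 further: channel opened by trigger with iodide after compound preincubation; score built on the fluorescence ratio of max minus min over baseline; more negative score means more quench and so TMEM16A activation or potentiation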
Target sequence (Q8BHY3 whole entry, looked up): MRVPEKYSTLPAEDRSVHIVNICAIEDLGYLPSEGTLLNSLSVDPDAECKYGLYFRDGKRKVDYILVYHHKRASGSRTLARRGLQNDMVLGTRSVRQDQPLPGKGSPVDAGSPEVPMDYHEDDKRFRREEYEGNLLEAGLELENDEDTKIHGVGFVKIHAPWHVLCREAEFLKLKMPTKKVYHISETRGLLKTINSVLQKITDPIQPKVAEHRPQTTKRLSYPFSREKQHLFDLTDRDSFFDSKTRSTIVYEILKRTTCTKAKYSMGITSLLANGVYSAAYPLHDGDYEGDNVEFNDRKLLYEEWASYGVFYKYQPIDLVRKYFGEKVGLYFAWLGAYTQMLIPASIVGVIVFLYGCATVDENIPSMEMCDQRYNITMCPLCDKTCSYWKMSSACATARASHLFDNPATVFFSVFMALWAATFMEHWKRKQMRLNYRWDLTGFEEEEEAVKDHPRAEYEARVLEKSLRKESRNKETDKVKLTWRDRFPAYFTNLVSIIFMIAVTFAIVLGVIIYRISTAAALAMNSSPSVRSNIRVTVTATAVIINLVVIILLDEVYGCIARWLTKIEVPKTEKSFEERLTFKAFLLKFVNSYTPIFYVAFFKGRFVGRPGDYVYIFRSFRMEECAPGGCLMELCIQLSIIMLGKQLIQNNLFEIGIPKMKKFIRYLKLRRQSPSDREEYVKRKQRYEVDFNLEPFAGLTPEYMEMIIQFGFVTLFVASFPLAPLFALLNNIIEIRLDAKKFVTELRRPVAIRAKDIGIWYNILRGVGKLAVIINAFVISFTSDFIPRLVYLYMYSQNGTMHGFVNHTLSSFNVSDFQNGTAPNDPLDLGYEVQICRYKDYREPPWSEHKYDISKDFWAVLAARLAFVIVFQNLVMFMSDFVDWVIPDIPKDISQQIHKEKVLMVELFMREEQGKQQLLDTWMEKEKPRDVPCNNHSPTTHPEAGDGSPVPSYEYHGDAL
CRFR2-BP antag = CRF-BP/CRF-R2 complex antagonism | HEK293 CRF-R2/CRF-BP, CRF-induced calcium fluorescence | 350,000 tested, 0.59% active | AID 588475 | inhibition, % at 11.8 µM;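 active means inhibition of the ligand-induced calcium signal above about 50% at the single tested concentration, limit read from the data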
ANO1 block = mouse TMEM16A channel inhibition, primary screen. Q8BHY3. HEK293 TMEM16A/YFP iodide influx fluorescence, ionomycin. normalized B-score (activity score, 25-100; higher = stronger inhibition) at 10 µM. 310,000 tested, 1.2% active;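 active means ratio plate-corrected score three or more library SD toward inhibition, starting fluorescence score within five deviations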;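 further: score derived from kinetic fluorescence span divided by baseline fluorescence per well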
TAAR1 ag = agonists of human TAAR1 | AID 624467 | activation, % at 3 µM | CHO RD-HGA16 TAAR1, Fluo-8 calcium fluorescence; vehicle wells 0%, saturating PEA agonist 100% | 360,000 tested, 0.99% active;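 active means activation above the mean activation of all test compounds in the run plus 3 SD, cut at about 38% in these data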
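Benchmarks: low control DMSO, high control PEA (EC100); System: CHO RD-HGA16 cells carrying human TAAR1 plus Gα16; Detection: Fluo-8 fluorescence, 5 s baseline then 140 s kinetic read; Schedule: 17-24 h plating, Fluo-8 75 min 37 °C, 30 min RT; Read-out basis: % activation from peak over basal fluorescence ratio, DMSO-to-PEA scaled.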
CRFR2-BP ag = CRF-BP/CRF-R2 complex agonism; 350,000 tested, 0.46% active; activation, % at 13.2 µM; HEK293 CRF-R2/CRF-BP, calcium dye fluorescence (FLIPR); percent of saturating CRF peptide response;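 active means activation of at least 50%, plus an integration ratio under a set limit after plate pattern correction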;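 further: plate controls were neutral control wells without compound for no effect and CRF at EC100 for full effect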
TAAR1 antag = human TAAR1 antagonism; Q96RJ0; CHO RD-HGA16 TAAR1, Fluo-8 calcium fluorescence, antagonist; inhibition, % at 3 µM; 360,000 tested, 1.5% active; AID 624466;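 active means inhibition above a per-plate cutoff, the mean inhibition of test compounds on that plate plus 3 SD, cut at about 49% in these data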;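 further: 0% = DMSO plus EC80 beta-PEA response and 100% = DMSO alone without agonist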
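Test system – hTAAR1-expressing CHO RD-HGA16 cells, Gα16-coupled · Reagent – β-PEA at EC80 concentration, post-compound challenge · Compound dosing – 3 µM, single point · Timing – 140 s kinetic read after compound, 140 s after agonist · Detection – Fluo-8 intracellular calcium dye fluorescence, real-time kinetic reads · Control set – DMSO and EC80 PEA controls · Repeats – n of 1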
nonsel antag count = nonselective antagonism, TAAR1 counter-screen; shares compounds with TAAR1 antag; inhibition, % at 3 µM; counterscreen cell line, calcium fluorescence, antagonist mode; 2,400 tested, 77% active; AID 651780; in the data active means inhibition above about 22%;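 further: CHO-Ga16 host cells stimulated with ATP at an EC80 level; 0% = agonist EC80 plus vehicle and 100% = vehicle without agonist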
TAAR1 antag conf = confirmation of human TAAR1 antagonists. shares compounds with TAAR1 antag. TAAR1-expressing cells, fluorescence antagonist read-out. inhibition, % at 3 µM. 2,400 tested, 40% active. AID 651785; in the data active means inhibition above about 49%;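 further: CHO-Ga16 host cells challenged with agonist PEA near its EC80; 0% = agonist at EC80 plus vehicle and 100% = vehicle with no agonist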
Ga16 nonsel ag = nonselective Ga16 agonist in TAAR1 antagonist counter-screen; 2,400 tested, 18% active; Ga16-expressing cells, calcium fluorescence, agonist counterscreen; activation, % at 3 µM; shares compounds with TAAR1 antag; in the data active means activation above about 12%;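 further: 0% = vehicle wells and 100% = saturating stimulus response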
TAAR1 ag counter = counter-screen for human TAAR1 antagonists: TAAR1 agonists; hTAAR1 cell line, fluorescence activation, agonist mode; 2,400 tested, 2% active; activation, % at 3 µM; shares compounds with TAAR1 antag; in the data active means activation above about 37%;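 further: CHO cells stably expressing TAAR1 with calcium dye readout; 0% = DMSO vehicle and 100% = full agonist response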
Starred values were filed as active, the others as inactive; i = inactive; x = no result given.

SMILES	TMEM16A act	CRFR2-BP antag	ANO1 block	TAAR1 ag	CRFR2-BP ag	TAAR1 antag	nonsel antag count	TAAR1 antag conf	Ga16 nonsel ag	TAAR1 ag counter
COc1ccc(C(=O)Nc2cc(C(C)=O)c(C)oc2=O)cc1	i	-47	i	0	0	16	x	x	x	x
Cc1ccc2c(c1)N(CCC(=O)NC1CCCCC1)C(=O)CO2	i	-3	i	-1	-1	-2	x	x	x	x
COC(=O)C1=C(C)N(Cc2ccc(F)cc2)C(=S)NC1c1cccc(Br)c1 (stereo unspecified)	x	x	x	-1	x	54*	19	27	3	4
CN(Cc1ccncn1)C(=O)C1CCC(=O)N(Cc2cccc(C(F)(F)F)c2)C1 (stereo unspecified)	i	19	i	2	-3	-13	x	x	x	x
COc1cccc(C(O)c2nc(-c3cc(F)cc(F)c3)cs2)c1 (stereo unspecified)	x	x	x	0	x	-4	x	x	x	x
COC(=O)c1ccc(N2CCN(C)CC2)c(NC(=O)c2cccs2)c1	i	-4	i	6	0	-25	x	x	x	x
COc1ccccc1NS(=O)(=O)c1ccc2oc(SC(C)C(=O)N3CCNC3=O)nc2c1 (stereo unspecified)	i	-7	x	23	-1	74*	40*	52*	16*	16
CCc1ccc(OCCNC(=O)c2ccccc2SCc2ccccc2)cc1	i	3	i	8	6	61*	25*	40	4	2
Cc1cc(F)ccc1NC(=O)Cn1c(C)csc1=O	i	13	x	-1	0	6	x	x	x	x
O=C(Nc1ccc(S(=O)(=O)NCc2ccco2)cc1)c1ccc2ccccc2n1	i	28	i	10	1	70*	38*	58*	6	5
O=c1c2ccccc2nc(COc2ccccc2)n1/N=C/c1ccc(O)c(O)c1	i	5	i	10	-2	68*	20	35	7	4
CCOc1ccc2[nH]c(C(=O)N/N=C/c3ccc(OC)cc3)cc2c1	i	-12	i	9	-1	70*	22*	55*	8	5
CN(CC(=O)Nc1c(Cl)cccc1Cl)C(=O)c1cc(S(=O)(=O)N(C)C)ccc1N1CCCC1	i	-3	i	3	0	22	x	x	x	x
CC1CCN(C(=O)c2ncn3c2c(=O)[nH]c2cccnc23)CC1	x	9	x	2	-1	5	x	x	x	x
CC(=O)OC1C=CCC2C(=O)c3cccc(O)c3C(O)C12 (stereo unspecified)	i	7	x	2	-2	-9	x	x	x	x
Cc1ccc(C)c(N(CC(=O)Nc2ccccc2C(=O)NCc2ccco2)S(=O)(=O)c2ccccc2)c1	i	11	i	8	1	79*	35*	58*	6	8
O=C1[C@H]2[C@@H](/C=C/c3ccccc3)N3C(=O)CN(Cc4ccccn4)C(=O)[C@@]3(Cc3ccccc3)[C@H]2C(=O)N1c1ccccc1	i	5	i	23	3	70*	28*	48	10	8
O=C1CSC(c2ccc(Cl)cc2)N1Nc1nc(N2CCOCC2)nc(N2CCOCC2)n1 (stereo unspecified)	i	-26	i	3	-1	6	x	x	x	x
COc1cccc(/C=C(/C(=O)OCC(=O)NC2CCCC(C)C2C)c2ccccc2)c1 (stereo unspecified)	i	-47	i	1	1	40	x	x	x	x
Cc1ccc(NC(=O)c2ccc(N3C(=O)C4CC=C(Cl)CC4C3=O)cc2)cc1 (stereo unspecified)	i	-10	i	27	0	63*	24*	45	13*	15
CCOC(=O)N1CCC(NC(=O)c2ccc3c(c2)sc2nc(-c4ccccc4)cn23)CC1	i	26	i	17	-3	57*	31*	35	10	8
C[C@@H]1CN([C@H](C)CO)C(=O)CCCn2cc(nn2)CO[C@H]1CN(C)C(=O)Nc1cccc(F)c1	x	0	x	1	-1	5	x	x	x	x
CNC(=O)c1ccsc1NC(=O)C1CCN(S(=O)(=O)c2ccc(Cl)s2)CC1	i	-5	i	12	-1	58*	29*	47	15*	30
CCN(CC)C(=O)Cn1cc(S(=O)(=O)CC(=O)N2CCOCC2)c2ccccc21	i	-1	i	0	1	4	x	x	x	x
NC(=O)c1cccnc1OCC(F)(F)F	i	13	i	6	3	8	x	x	x	x
SMILES	TMEM16A act	CRFR2-BP antag	ANO1 block	TAAR1 ag	CRFR2-BP ag	TAAR1 antag	nonsel antag count	TAAR1 antag conf	Ga16 nonsel ag	TAAR1 ag counter
CCOc1ccc(NS(=O)(=O)c2cccc(C(=O)N(C)Cc3ccco3)c2)cc1	i	-2	x	6	2	7	x	x	x	x
CCOc1ccccc1NC(=O)c1cc(-c2ccncc2)nc2c(Cl)cccc12	i	10	x	3	0	71*	11	47	6	12
CN1CCc2nc3ccccc3c(C(=O)OCC(=O)N(CCC#N)c3ccccc3)c2C1	i	7	i	17	2	51*	23*	47	8	10
O=Nc1c(-c2c(O)[nH]c3cc(Br)ccc23)[nH]c2ccccc12	i	36	i	-3	0	50*	21	33	-1	-4
CC(C)c1nc(N2CCN(C(=O)c3ccco3)CC2)c(C#N)c2c1COC(C)(C)C2	i	11	i	-3	-1	26	x	x	x	x
CCn1c(SCC(=O)c2c(N)n(C3CC3)c(=O)[nH]c2=O)nnc1-c1ccoc1C	i	-7	x	5	1	-17	x	x	x	x
CC(=O)Nc1ccc(Nc2nc(-c3ccccc3)nc3ccccc23)cc1	i	-29	i	21	1	59*	34*	56*	8	6
CCC(=O)N1CCN(c2ccccc2NC(=O)c2ccc(-c3cccc([N+](=O)[O-])c3)o2)CC1	i	-18	i	12	0	55*	26*	50*	6	2
CN(CC(=O)Nc1cccc(F)c1)C(=O)c1cc(-c2ccccc2)nc2ccccc12	i	-15	i	5	5	72*	31*	49*	9	5
O=C(Cc1cccs1)Nc1cccc(-c2nc3cc4ccccc4cc3[nH]2)c1	i	-25	i	8	1	74*	34*	44	6	0
COc1ccc(NC(=O)CN(C)C(=O)c2cc(-c3ccccc3)nc3ccccc23)cc1	i	-6	i	17	1	55*	28*	43	7	11
O=C(Nc1cccc(Cl)c1)N(Cc1nc2ccccc2c(=O)[nH]1)Cc1cccs1	i	-20	i	10	-2	51*	30*	44	10	12
